The results in this text go back to ChEMBL document CHEMBL5046312, “Rational Design of an Orally Active Anticancer Fluoropyrimidine, Pencitabine, a Hybrid of Capecitabine and Gemcitabine” (ACS Med Chem Lett, 2022).

By IC50 is commonly meant the point on the concentration scale where inhibition reaches its midpoint. As a reminder, the inhibition in vivo is how much of the control response was suppressed.

Assay [1] has as its system SK-BR-3. Description: Induction of DNA damage in human SK-BR-3 cells assessed as increase in tail DNA measured at 1 uM after 72 hrs by neutral comet assay relative to control. The settings on record: in the assay text read “alkaline comet assay” for “neutral comet assay”. The format is functional. The essentials:
(§1)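 Comet assay scoring DNA damage as % DNA in tail; cells exposed to 0.5, 1.0 or 2.0 μM etoposide or 1.0, 3.0 or 10 μM test nucleoside; mean of scored comets per sample with SE and 80% confidence interval.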

Assay [2] deals with SK-BR-3. As to the kind of experiment: Induction of DNA damage in human SK-BR-3 cells assessed as increase in tail DNA measured at 3 uM after 72 hrs by neutral comet assay relative to control. The assay is classed as functional. The settings on record: in the assay text read “alkaline comet assay” for “neutral comet assay”. The essentials:
as §1

Assay [3] relates to SK-BR-3. As to the kind of experiment: Induction of DNA damage in human SK-BR-3 cells assessed as increase in tail DNA measured at 10 uM after 72 hrs by neutral comet assay relative to control. The format is functional. To be noted: in the assay text read “alkaline comet assay” for “neutral comet assay”. An outline of the steps:
as §1

Assay [4] relates to HCT-116. Description: Antiproliferative activity against human HCT-116 cells assessed as reduction in cell viability incubated for 72 hrs by MTT assay. To be noted: HCT-116, 72 h. The format is functional, cell-based. The essentials:
(§2)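 Growth inhibition after 72 h continuous exposure of HCT-116 colorectal carcinoma or KG-1 acute myelogenous leukemia cells; concentration giving 50% inhibition taken from dose–response curves.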

The test system of another assay is KG-1. As to the kind of experiment: Antiproliferative activity against human KG-1 cells assessed as reduction in cell viability incubated for 72 hrs by MTT assay. The settings on record: KG-1, 72 h. The format is functional, cell-based. An outline of the steps: as §2
In general terms: Formazan colour is commonly taken as a measure of viable cells.

Assay [5] has as its system HCT-116. Description: Antitumor activity against human HCT-116 cells xenografted in athymic nude mouse assessed as tumor growth inhibition at 25 mg/kg, po administered for 26 days relative to control. The assay is classed as functional. To be noted: HCT-116, po, 624 h, time 26 day. The essentials:
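Subcutaneous HCT-116 human colorectal carcinoma xenografts in athymic female nude mice; oral dosing at 25 mg/kg over a 26-day period, with capecitabine given as positive control; tumor growth followed, N = 3, SD shown.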

The subject of assay [6] is SK-BR-3. As to the kind of experiment: Induction of DNA damage in human SK-BR-3 cells assessed as increase in tail DNA measured at 0.5 uM after 72 hrs by neutral comet assay relative to control. To be noted: in the assay text read “alkaline comet assay” for “neutral comet assay”. The format is functional. An outline of the steps:
as §1

Assay [7] deals with SK-BR-3. As to the kind of experiment: Induction of DNA damage in human SK-BR-3 cells assessed as increase in tail DNA measured at 2 uM after 72 hrs by neutral comet assay relative to control. The format is functional. To be noted: in the assay text read “alkaline comet assay” for “neutral comet assay”. The essentials:
as §1

Consider `Nc1nc(=O)n([C@@H]2O[C@H](CO)[C@@H](O)C2(F)F)cc1F`, for which the Activity stood at 20.7% in the assay on SK-BR-3 [1], 24.28% with SK-BR-3 [2] and 26.73% in the assay on SK-BR-3 [3].
`CCCCCOC(=O)Nc1nc(=O)n([C@@H]2O[C@H](CO)[C@@H](O)C2(F)F)cc1F`: the half-maximal inhibitory concentration (IC50) was 370 nM with HCT-116 [4] and 130 nM with KG-1. The inhibition in vivo at 25 mg/kg with HCT-116 [5] was 40%.
On to `CCCCCOC(=O)Nc1nc(=O)n([C@@H]2O[C@H](C)[C@@H](O)[C@H]2O)cc1F` [CAPECITABINE], for which the IC50 was 34200 nM with HCT-116 [4] and 8900 nM in the assay on KG-1.
`COc1cc([C@@H]2c3cc4c(cc3[C@@H](O[C@@H]3O[C@@H]5CO[C@@H](C)O[C@H]5[C@H](O)[C@H]3O)[C@H]3COC(=O)[C@H]23)OCO4)cc(OC)c1O` [ETOPOSIDE]: the Activity amounted to 24.98% in the assay with SK-BR-3 [1], 15.87% in the assay with SK-BR-3 [6] and 35.17% in the assay on SK-BR-3 [7].
Take `Nc1ccn([C@@H]2O[C@H](CO)[C@@H](O)C2(F)F)c(=O)n1` [GEMCITABINE]: the half-inhibitory concentration (IC50) with HCT-116 [4] was determined as 50 nM; in the assay on KG-1, 18 nM.
